Measurements pooled from the literature.
Each line is one published result; the experiments were not run side by side.

| SMILES | test system | setting | measurement | value |
| --- | --- | --- | --- | --- |
| CCC[C@@](N)(CO)CCc1ccc(OCCCCCC(C)C)cc1 | rat, plasma | oral, 30 mg/kg | AUC(0-t) | 6.18 µM·h |
| CCCCCCCC(=O)N[C@@H](CCCCN)C(=O)N[C@@H](CCCCN)C(=O)N[C@@H](C)C(=O)N[C@@H](CC(C)C)C(=O)N[C@@H](CCCCN)C(=O)N[C@@H](CC(C)C)C(=O)N[C@@H](C)C(=O)N[C@@H](CCCCN)C(=O)N[C@@H](CCCCN)C(=O)N1CCC[C@H]1C(=O)N[C@@H](CC(C)C)C(=O)N[C@@H](CCCCN)C(=O)N[C@@H](CC(C)C)C(=O)N[C@@H](CC(C)C)C(=O)N[C@@H](CCCCN)C(N)=O | male Sprague-Dawley rat, blood | intravenous, 3 mg/kg, infusion | AUC(0-inf) | 273 ng·h/mL |
| Cl.Cl.O=C(CCN1CCCCC1)c1ccc(-c2ccc(C(=O)CCN3CCCCC3)cc2)cc1 | Sprague-Dawley rat, plasma | intravenous, 5 mg/kg | AUC(0-t) | 251 ng·h/mL |
| CCCCCn1cc(C(=O)Nc2cccc3ccccc23)c2ccccc21 | male Long-Evans rat, plasma | intraperitoneal, 3 mg/kg | AUC(0-t) | 4240 ng·h/mL |
| O=C([O-])C(=O)[O-].[NH-][C@@H]1CCCC[C@H]1[NH-].[Pt+4] (relative stereo) | rat, plasma | oral, 10 mg/kg | AUC(0-inf) | 170 ng·h/mL |
| [2H]C([2H])([2H])n1cc2cc(Nc3nc(=O)n(Cc4ncn(C)n4)c(=O)n3Cc3cc(F)c(F)cc3F)c(Cl)cc2n1 | male Sprague-Dawley rat, plasma | intravenous, 5 mg/kg | AUC(0-t) | 89900 ng·h/mL |
| N=c1c2c(-c3ccccc3)c(-c3ccccc3)n(Cc3ccccc3)c2ncn1[C@H]1CC[C@H](O)CC1 | male Sprague-Dawley rat, plasma | intravenous, 2 mg/kg, single dose | AUC(0-inf) | 1700 ng·h/mL |
| COC(=O)C(NC(=O)c1cn(CCCCCF)c2ccccc12)C(C)(C)C (stereo not shown) | male Sprague-Dawley rat, plasma | subcutaneous, 100 µg/kg | AUC(0-t) | 17 ng·h/mL |
| CCCCCn1nc(C(=O)Nc2cccc3ccccc23)c2ccccc21 | male Long-Evans rat, plasma | intraperitoneal, 3 mg/kg | AUC(0-t) | 304 ng·h/mL |
| [2H]C([2H])(c1cc(F)c(F)cc1F)n1c(=O)n(Cc2ncn(C)n2)c(=O)[nH]/c1=N\c1cc2cn(C)nc2cc1Cl | male Sprague-Dawley rat, plasma | oral, 25 mg/kg | AUC(0-t) | 451000 ng·h/mL |
| CC(C)(C)[C@H](NC(=O)[C@H](CCONC(=N)N)NC(=O)Cc1ccc(CNC(=N)N)cc1)C(=O)N[C@@H](CCONC(=N)N)C(=O)NCc1ccc(C(=N)N)cc1 | male Sprague-Dawley rat, plasma | intraperitoneal, 2.5 mg/kg | AUC(0-inf) | 9640 ng·h/mL |
| Cn1cnc(Cn2c(=O)[nH]/c(=N\c3cc4cn(C)nc4cc3Cl)n(Cc3cc(F)c(F)cc3F)c2=O)n1 | male Sprague-Dawley rat, plasma | oral, 25 mg/kg | AUC(0-t) | 515000 ng·h/mL |
| CN(C)C(=O)Oc1cc(OC(=O)N(C)C)cc(-c2cc3ccc(O)cc3o2)c1 | male rat, plasma | oral, 5 mg/kg | AUC(0-inf) | 26.2 ng·h/mL |
